Laboratory results taken from ChEMBL document CHEMBL2169772, “Discovery of (2S)-1-[4-(2-{6-amino-8-[(6-bromo-1,3-benzodioxol-5-yl)sulfanyl]-9H-purin-9-yl}ethyl)piperidin-1-yl]-2-hydroxypropan-1-one (MPC-3100), a purine-based Hsp90 inhibitor” (J Med Chem, 2012).

Tests used:
[1] = target: T1, Heat shock protein HSP90 (Homo sapiens, UniProt P07900+P08238); assay: Inhibition of human HSP90 in HCT116 cells expressing Her2 gene assessed as degradation of Her2 after 4 hrs by luciferase reporter gene assay; assay type: cell-based; conditions: hct-116
Outline: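 HCT116 cells stably transfected with Her2 kinase domain (aa 641–975) fused to firefly luciferase. Seeded at 10 000 per well in DMEM with 10% serum and left overnight. Compound added from DMSO (0.4% final) for 4 h. Steady-Glo added at room temperature for 5 min, then luminescence read.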

[2] = Cytotoxicity against human NCI-ADR-RES cells overexpressing P-gp 1 assessed as inhibition of tumor growth incubated for 72 hrs by luminometry; assay type: functional, cell-based
Outline: (§1)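 Cells seeded at 5000 per well in DMEM with 10% serum and left overnight. Compound added from DMSO dilutions (0.4% DMSO final) for 72 h. After 5 min at room temperature, ATPLite two-step lysis and substrate added, 5 min incubation, then luminescence read. Values are the mean of at least two experiments.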

[3] = target: T1, Heat shock protein HSP90; assay: Inhibition of human HSP90 using BODIPY labelled geldanamycin as substrate by fluorescence polarization assay; assay type: protein assay
[4] = Cmax in Swiss nude mouse at 10 mg/kg, po by LC-ESI-MS/MS method; assay type: ADME, organism-based; set-up: dose 10 mg/kg, route oral; conditions: in vivo
Outline: (§2)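 Mice dosed by oral gavage, vehicle DMA/PEG300/EtOH/H2O (3/40/12/45, v/v/v/v). Blood drawn by cardiac puncture into EDTA plasma. Three or five animals per time point. Plasma precipitated with acetonitrile plus internal standard. Quantified by LC-ESI-MS/MS against a 10–10 000 ng/mL standard curve with QC samples. Noncompartmental analysis.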

[5] = Volume of distribution in Swiss nude mouse at 2.5 mg/kg, iv by LC-ESI-MS/MS method; assay type: ADME, organism-based; set-up: dose 2.5 mg/kg, route intravenous; conditions: in vivo
Outline: (§3)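 Intravenous dose in mice, vehicle DMA/PEG300/EtOH/H2O 3/40/12/45. Sampling at 5, 15, 30, 60, 120, 240, 480 and 720 min, three or five animals per time point. Cardiac-puncture EDTA plasma. Acetonitrile protein precipitation with internal standard, then LC-ESI-MS/MS (10–10 000 ng/mL curve). Parameters by noncompartmental fit.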

[6] = AUC in Swiss nude mouse at 10 mg/kg, po by LC-ESI-MS/MS method; assay type: ADME, organism-based; set-up: dose 10 mg/kg, route oral; conditions: plasma; outline: as §2
[7] = Half life in Swiss nude mouse at 2.5 mg/kg, iv by LC-ESI-MS/MS method; assay type: ADME, organism-based; set-up: dose 2.5 mg/kg, route intravenous; conditions: in vivo; outline: as §3
[8] = Oral bioavailability in Swiss nude mouse at 10 mg/kg by LC-ESI-MS/MS method; assay type: ADME, organism-based; conditions: in vivo; outline: as §2
[9] = AUC in Swiss nude mouse at 2.5 mg/kg, iv by LC-ESI-MS/MS method; assay type: ADME, organism-based; set-up: dose 2.5 mg/kg, route intravenous; conditions: plasma; outline: as §3
[10] = test system: Mus musculus; assay: Hepatic clearance in Swiss nude mouse at 2.5 mg/kg, iv by LC-ESI-MS/MS method; assay type: ADME, organism-based, Liver; set-up: dose 2.5 mg/kg, route intravenous; conditions: in vivo; outline: as §3
[11] = Tmax in Swiss nude mouse at 10 mg/kg, po by LC-ESI-MS/MS method; assay type: ADME, organism-based; set-up: dose 10 mg/kg, route oral; conditions: in vivo; outline: as §2
[12] = test system: HCT-116; assay: Cytotoxicity against human HCT116 cells assessed as inhibition of tumor growth incubated for 72 hrs by luminometry; assay type: functional, cell-based; conditions: HCT-116, 72 h; outline: as §1
[13] = Metabolic stability in human liver microsomes assessed as percent of residual drug in presence of NADPH incubated for 40 mins by LC-ESI-MS/MS method; assay type: ADME, Microsome; conditions: liver microsomes, read-out: Stability
Outline: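 Test article incubated in duplicate with human liver microsomes (0.5 mg/mL protein) in 100 mM potassium phosphate pH 7.4. Started with 1 mM NADPH. Stopped with acetonitrile at 0, 10, 20 and 40 min. LC-MS/MS peak area at 40 min reported as percent of 0 min. No-NADPH control incubated for 40 min.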

Row | IC50 [1] | IC50 [3] | remaining at 40 min [13] | SMILES | IC50 [2] | IC50 [12] | further results
1 | 110 nM | 700 nM |  | CC(C)CN1CCC(CCn2c(Sc3cc4c(cc3Br)OCO4)nc3c(N)ncnc32)CC1 | 1980 nM |  | 
2 |  | 600 nM |  | Nc1ncnc2c1nc(Sc1cc3c(cc1Br)OCO3)n2CCC1CCN(CC(F)(F)F)CC1 |  |  | 
3 | 34 nM | 110 nM | 2% | CC(=O)C(=O)N1CCC(CCn2c(Sc3cc4c(cc3Br)OCO4)nc3c(N)ncnc32)CC1 | 100000 nM | 270 nM | 
4 |  | 1800 nM |  | CC(C)(C)n1nnnc1N1CCC(CCn2c(Sc3cc4c(cc3Br)OCO4)nc3c(N)ncnc32)CC1 |  |  | 
5 | 950 nM | 470 nM | 78% | Nc1ncnc2c1nc(Sc1cc3c(cc1Br)OCO3)n2CCC1CCNCC1 | > 100000 nM | 4600 nM | 
6 | 80 nM | 70 nM |  | CN(C)CC(=O)N1CCC(CCn2c(Sc3cc4c(cc3Br)OCO4)nc3c(N)ncnc32)CC1 | 100000 nM | 200 nM | 
7 | 100 nM | 110 nM | 10% | C#CCN1CCC(CCn2c(Sc3cc4c(cc3Br)OCO4)nc3c(N)ncnc32)CC1 | 700 nM | 740 nM | 
8 | 110 nM | 68 nM | 44% | CC(C)C[C@H](N)C(=O)N1CCC(CCn2c(Sc3cc4c(cc3Br)OCO4)nc3c(N)ncnc32)CC1 | 34000 nM | 890 nM | 
9 | 250 nM | 250 nM | 0% | Nc1ncnc2c1nc(Sc1cc3c(cc1Br)OCO3)n2CCC1CCN(C(=O)C2CCCC2)CC1 | 370 nM | 1300 nM | 
10 | 92 nM | 210 nM | 31% | Nc1ncnc2c1nc(Sc1cc3c(cc1Cl)OCO3)n2CCC1CCN(C=O)CC1 | 7600 nM | 1400 nM | 
11 |  | > 5000 nM |  | CC(C)(O)C(=O)N1CCC(CCn2c(Sc3cc4c(cc3Br)OCO4)nc3c(N)ncnc32)CC1 |  |  | 
12 | 31 nM | 45 nM | 0% | Cn1nnnc1N1CCC(CCn2c(Sc3cc4c(cc3Br)OCO4)nc3c(N)ncnc32)CC1 | 130 nM | 62 nM | 
13 | 200 nM | 110 nM | 69% | C[C@H](N)C(=O)N1CCC(CCn2c(Sc3cc4c(cc3Br)OCO4)nc3c(N)ncnc32)CC1 | 100000 nM | 1200 nM | 
14 |  | 300 nM | 0% | CCCC(=O)N1CCC(CCn2c(Sc3cc4c(cc3Br)OCO4)nc3c(N)ncnc32)CC1 | 2000 nM | 850 nM | 
15 | 960 nM | 180 nM |  | CC(C)(N)C(=O)N1CCC(CCn2c(Sc3cc4c(cc3Br)OCO4)nc3c(N)ncnc32)CC1 | 50000 nM | 1600 nM | 
16 | 90 nM | 60 nM | 17% | CC(=O)N1CCC(CCn2c(Sc3cc4c(cc3Br)OCO4)nc3c(N)ncnc32)CC1 | 3000 nM | 730 nM | 
17 | 90 nM | 57 nM | 0% | Nc1ncnc2c1nc(Sc1cc3c(cc1Br)OCO3)n2CCC1CCOCC1 |  | 590 nM | 
18 | 110 nM | 110 nM | 1% | Nc1ncnc2c1nc(Sc1cc3c(cc1Br)OCO3)n2CCC1CCN(C(=O)C2CC2)CC1 | 930 nM | 650 nM | 
19 | 250 nM | 240 nM | 10% | Nc1ncnc2c1nc(Sc1cc3c(cc1Br)OCO3)n2CCC1CCN(CC2CCCCC2)CC1 | 722 nM | 1000 nM | 
20 | 190 nM | 60 nM | 38% | Nc1ncnc2c1nc(Sc1cc3c(cc1Br)OCO3)n2CCC1CCN(C(=O)[C@@H]2CCCN2)CC1 | 89000 nM | 830 nM | 
21 |  | 1000 nM | 15% | Nc1ncnc2c1nc(Sc1cc3c(cc1Br)OCO3)n2CCC1CCC(F)(F)CC1 |  |  | 

Continued, compound first:

Row | SMILES | IC50 [1] | IC50 [3] | remaining at 40 min [13] | IC50 [2] | IC50 [12] | further results
22 | Nc1ncnc2c1nc(Sc1cc3occc3cc1Br)n2CCC1CCN(C=O)CC1 | 48 nM | 59 nM | 53% | 1100 nM | 260 nM | Cmax [4]: 2230 ng/mL; Vd [5]: 1.06 L/kg; AUC [6]: 4610 ng·h/mL; half-life [7]: 18 min; bioavailability [8]: 131%; AUC [9]: 880 ng·h/mL; CLH [10]: 47.35 mL/min/kg; Tmax [11]: 30 min
23 | C[C@H](O)C(=O)N1CCC(CCn2c(Sc3cc4c(cc3Br)CCO4)nc3c(N)ncnc32)CC1 | 28 nM | 34 nM | 21% | 11000 nM | 210 nM | 
24 | Nc1ncnc2c1nc(Sc1cc3c(cc1Br)OCC3)n2CCC1CCN(C=O)CC1 | 280 nM | 400 nM | 5% | 86000 nM | 1200 nM | 
25 | Nc1ncnc2c1nc(Sc1cc3c(cc1Br)OCO3)n2CCc1ccccc1Br [BROMODERIVATIVE] | 50 nM | 30 nM | < 1% |  | 200 nM | 
26 | N#Cc1cc2c(cc1Sc1nc3c(N)ncnc3n1CCC1CCN(C=O)CC1)OCO2 | 250 nM | 210 nM | 81% |  | 25000 nM | 
27 | Nc1ncnc2c1nc(Sc1cc3c(cc1Br)C(=O)CC3)n2CCC1CCN(C=O)CC1 | 60 nM | 60 nM | 30% | 100000 nM | 270 nM | 
28 | CN1CCOc2cc(Sc3nc4c(N)ncnc4n3CCC3CCN(C=O)CC3)c(Br)cc21 | 32 nM | 65 nM |  | 100000 nM | 250 nM | 
29 | Nc1ncnc2c1nc(Sc1cc3c(cc1Br)CCC3)n2CCC1CCN(C=O)CC1 |  | 20 nM | 1% | 230 nM | 20 nM | 
30 | Nc1ncnc2c1nc(Sc1cc3c(cc1Br)CCO3)n2CCC1CCN(C=O)CC1 | 10 nM | 40 nM |  | 1800 nM | 90 nM | 
31 | Nc1ncnc2c1nc(Sc1cc3c(cc1Br)OCO3)n2CCc1ccccc1F | 50 nM | 30 nM | < 1% |  | 200 nM | 
32 | CN1CCOc2cc(Br)c(Sc3nc4c(N)ncnc4n3CCC3CCN(C=O)CC3)cc21 | 210 nM | 310 nM | 0% | 20000 nM | 1500 nM | 
33 | Nc1ncnc2c1nc(Sc1cc3c(cc1Br)OCO3)n2CCc1ccccc1Cl [CHLORODERIVATIVE] | 50 nM | 30 nM | < 1% |  | 200 nM | 
34 | Nc1ncnc2c1nc(Sc1cc3c(cc1Br)OCO3)n2CC[C@@H]1CCCCN1C=O |  | 180 nM |  |  |  | 
35 | C[C@H](O)C(=O)N1CCC(CCn2c(Sc3cc4c(cc3Cl)OCO4)nc3c(N)ncnc32)CC1 | 540 nM | 650 nM | 32% | 20000 nM | 2700 nM | 
36 | Nc1ncnc2c1nc(Sc1cc3ccoc3cc1Br)n2CCC1CCN(C=O)CC1 | 660 nM | 900 nM | 51% | 7900 nM | 4400 nM | 
37 | Nc1ncnc2c1nc(Sc1cc3c(cc1Br)OCO3)n2CC[C@H]1CCCCN1C=O |  | 190 nM |  |  |  | 
